Assay results published in BindingDB's records for PubMed 36760746 (n/a, 2023).

Molecular target: Induced myeloid leukemia cell differentiation protein Mcl-1 (Homo sapiens, UniProt Q07820)
Assay: Inhibition of FITC-labelled BAK BH3 peptide to 6His-MBP tagged recombinant human MCL-1 (172 to 327 residues) expressed in Escherichia coli assessed as inhibition constant by fluorescence polarization competition assay
How it was run: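 Fluorescence polarization competition: compounds titrated into a mixture of MCL-1 (residues 172–327) and FITC-labelled BAK BH3 peptide. Displacement of the peptide was followed by the change in polarization, and Ki was derived from the competition titration.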

Sequence of Induced myeloid leukemia cell differentiation protein Mcl-1 (Q07820 whole entry, the tested form may be a part): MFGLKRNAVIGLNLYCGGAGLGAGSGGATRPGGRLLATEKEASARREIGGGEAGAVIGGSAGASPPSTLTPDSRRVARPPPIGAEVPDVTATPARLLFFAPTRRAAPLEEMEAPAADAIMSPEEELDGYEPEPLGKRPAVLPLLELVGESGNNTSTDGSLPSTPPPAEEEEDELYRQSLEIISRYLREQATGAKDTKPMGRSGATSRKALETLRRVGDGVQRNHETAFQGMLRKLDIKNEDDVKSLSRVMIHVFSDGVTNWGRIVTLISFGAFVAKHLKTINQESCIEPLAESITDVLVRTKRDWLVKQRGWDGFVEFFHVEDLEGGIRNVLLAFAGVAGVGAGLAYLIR

SMILES	Ki
CC(C)CN(c1ccc(C(=O)O)cc1)S(=O)(=O)c1ccc(F)cc1 [4-(4-fluoro-N-isobutylphenyl-sulfonamido) benzoic acid]	> 500 µM
CC(C)CN(c1cccc(C(=O)O)c1)S(=O)(=O)c1ccccc1 [3-(N-isobutylphenyl-sulfonamido) benzoic acid]	> 500 µM
CC(C)CN(c1ccc(C(=O)O)cc1)S(=O)(=O)c1ccc2ccccc2c1 [4-(N-isobutylnaphthalene-2-sulfonamido) benzoic acid]	> 500 µM
CC(C)CN(c1ccc(C(=O)O)cc1)S(=O)(=O)c1ccccc1 [4-(N-isobutylphenyl-sulfonamido) benzoic acid]	> 500 µM

Second part, the molecule after the results:

Ki	SMILES
> 500 µM	CC(C)CN(c1cccc(C(=O)O)c1)S(=O)(=O)c1ccc(F)cc1 [3-(4-fluoro-N-isobutylphenyl-sulfonamido) benzoic acid]
> 500 µM	CC(C)CN(c1cccc(C(=O)O)c1)S(=O)(=O)c1ccc(-c2ccccc2)cc1 [3-(N-isobutyl-[1,1'-biphenyl]-4-ylsulfonamido) benzoic acid]
